Reference: ChEMBL document CHEMBL4414575, “Yangpumicins F and G, Enediyne Congeners from Micromonospora yangpuensis DSM 45577” (J Nat Prod, 2019)
≈ marks a conversion by molar mass, not a printed value. Calls of active or inactive are those of the source. The calls are words filed in the database; no cut-off is given here.

Tests used:
Escherichia coli = test: Antimicrobial activity against Escherichia coli incubated for 18 hrs by resazurin staining based microbroth dilution assay; format: functional
How it was run: (§1)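 Strains grown overnight, diluted to 10^6 CFU/mL in LB broth. Compounds in DMSO, serially diluted in LB (pg/mL to ng/mL range), mixed 1:1 with bacterial suspension. Vancomycin is the reference, 0.03125–16 μg/mL. Plates incubated 37 °C for 18 h, then resazurin added for read-out. Duplicates per plate.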

SK-BR-3 [1] = test: Cytotoxicity against human SKBR3 cells assessed as inhibition of cell viability incubated for 72 hrs by MTT assay; format: functional, cell-based; conditions: SK-BR-3, 72 h
How it was run: (§2)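 Cells seeded at 2,000–4,000 per well and left 24 h. They are then exposed to a range of compound concentrations for 72 h. Survival is read by adding CCK-8 solution and measuring absorbance at 450 nm. Mitomycin is the reference control.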

Caco-2 [2] = test: Cytotoxicity against human Caco2 cells assessed as inhibition of cell viability incubated for 72 hrs by MTT assay; format: functional, cell-based; conditions: Caco-2, 72 h; how it was run: as §2
Jurkat = test: Cytotoxicity against human Jurkat cells assessed as inhibition of cell viability incubated for 72 hrs by MTT assay; format: functional, cell-based; how it was run: as §2
A549 = test: Cytotoxicity against human A549 cells assessed as inhibition of cell viability incubated for 72 hrs by MTT assay; format: functional, cell-based; conditions: A549, 72 h; how it was run: as §2
Staphylococcus aureus [3] = test: Antimicrobial activity against Methicillin-resistant Staphylococcus aureus incubated for 18 hrs by resazurin staining based microbroth dilution assay; format: functional
How it was run: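 Overnight culture diluted to 106 CFU/mL in LB broth, mixed 1:1 with compound serially diluted in LB on the plate from DMSO stock (1–512 ng/mL and 1–512 pg/mL series; vancomycin 0.03125–16 μg/mL). Incubated 37 °C for 18 h, then resazurin added to read growth; MIC taken from broth microdilution, duplicate per plate. Strain is a local hospital MRSA isolate.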

Staphylococcus aureus [4] = test: Antimicrobial activity against Staphylococcus aureus ATCC 29213 incubated for 18 hrs by resazurin staining based microbroth dilution assay; format: functional; conditions: ATCC 29213, 18 h; how it was run: as §1
Staphylococcus aureus [5] = test: Potency index, ratio of MIC for vancomycin to MIC for test compound for antimicrobial activity against Methicillin-resistant Staphylococcus aureus; format: functional
How it was run: (§3)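 Overnight bacterial cultures diluted to 10^6 CFU/mL in LB broth, mixed 1:1 with LB holding serial dilutions of test compound (DMSO stocks, 1–512 pg/mL and 1–512 ng/mL series) or vancomycin (0.03125–16 μg/mL). Incubated 37 °C, 18 h, then resazurin added for read-out. Run in duplicate per plate. Index is vancomycin MIC divided by test-compound MIC.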

Caco-2 [6] = test: Potency index, ratio of YPM G IC50 to compound IC50 for cytotoxicity against human Caco2 cells by MTT assay; format: functional
SK-BR-3 [7] = test: Potency index, ratio of YPM G IC50 to compound IC50 for cytotoxicity against human SKBR3 cells by MTT assay; format: functional
Staphylococcus aureus [8] = test: Potency index, ratio of MIC for vancomycin to MIC for test compound for antimicrobial activity against Staphylococcus aureus ATCC 29213; format: functional; how it was run: as §3
SK-BR-3 [9] = test: Cytotoxicity against human SKBR3 cells assessed as inhibition of cell viability incubated for 8 hrs by rapid killing based MTT assay; format: functional
How it was run: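 Seeding was 2,000–4,000 cells/well, with 24 h attachment. Compound exposure at varying concentrations lasted only 8 h. Viability was read by CCK-8 absorbance at 450 nm. Mean ± SD of three replicates, with curves fitted.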

Row | Compound | MIC (Escherichia coli) [ng/mL] | IC50 (SK-BR-3 [1]) [nM] | IC50 (Caco-2 [2]) [nM] | IC50 (Jurkat) [nM] | IC50 (A549) [nM] | MIC (Staphylococcus aureus [3]) [ng/mL] | MIC (Staphylococcus aureus [4]) [ng/mL] | Ratio IC50 (Staphylococcus aureus [5]) | Ratio IC50 (Caco-2 [6]) | Ratio IC50 (SK-BR-3 [7]) | Ratio IC50 (Staphylococcus aureus [8]) | Activity (SK-BR-3 [9])
1 | CN[C@H](CC(C)C)C(=O)N[C@H]1C(=O)N[C@@H](CC(N)=O)C(=O)N[C@H]2C(=O)N[C@H]3C(=O)N[C@H](C(=O)N[C@H](C(=O)O)c4cc(O)cc(O)c4-c4cc3ccc4O)[C@H](O)c3ccc(c(Cl)c3)Oc3cc2cc(c3O[C@@H]2O[C@H](CO)[C@@H](O)[C@H](O)[C@H]2O[C@H]2C[C@](C)(N)[C@H](O)[C@H](C)O2)Oc2ccc(cc2Cl)[C@H]1O [VANCOMYCIN] | > 16000 |  |  |  |  |  |  |  |  |  |  | 
2 | CO[C@@]12[C@H](COC(N)=O)C3=C(C(=O)C(C)=C(N)C3=O)N1C[C@@H]1N[C@@H]12 [MITOMYCIN] |  | 1000 | 5800 | 430 | 270 |  |  |  |  |  |  | 
3 | O=C1c2ccccc2C(=O)c2c3c(cc(O)c21)[C@@]12O[C@@]1([C@H](O)CO)[C@H](C#C/C=C\C#C[C@H]2O)N3 |  | 24.2 | 55.2 | 0.62 | 3.41 | 0.002 (≈ 0.00439 nM) | 0.002 (≈ 0.00439 nM) |  |  |  |  | 
4 | C[C@@H](O)[C@@]12O[C@]13c1cc(O)c4c(c1N[C@H]2C#C/C=C\C#C[C@H]3O)C(=O)c1c(O)cccc1C4=O | 0.128 (≈ 0.281 nM) | 0.86 | 3.4 | 0.24 | 0.02 | < 0.001 | < 0.001 | 1000000 | 10 | 10 | 1000000 | Active
5 | O=C1c2cccc(O)c2C(=O)c2c3c(cc(O)c21)[C@@]12O[C@@]1([C@H](O)CO)[C@H](C#C/C=C\C#C[C@H]2O)N3 | 0.032 (≈ 0.0679 nM) | 2.56 | 3.16 | 0.17 | 0.24 | < 0.001 | < 0.001 | 1000000 | 10 | 10 | 1000000 | Active
